Calls of active or inactive are those of the source.
How the values were obtained:
Assay type in all cases: cell-based
[1] = biological target: T1, Protein cereblon/Protein deacetylase HDAC6 (Homo sapiens, UniProt Q9UBN7+Q96SW2); assay: Induction of CRBN ubiquitin ligase-mediated HDAC6 degradation in human MCF7 cells assessed as decrease in HDAC6 levels at 5 uM after 12 hrs by immunoblotting analysis
Procedure, shortened: (§1)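 MCF-7 cells exposed to bifunctional degraders at 5 µM for 12 h. Whole-cell lysate run on SDS-PAGE and immunoblotted for HDAC1, HDAC2, HDAC4 and HDAC6.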
Target sequence in this assay (Q96SW2 whole entry, looked up): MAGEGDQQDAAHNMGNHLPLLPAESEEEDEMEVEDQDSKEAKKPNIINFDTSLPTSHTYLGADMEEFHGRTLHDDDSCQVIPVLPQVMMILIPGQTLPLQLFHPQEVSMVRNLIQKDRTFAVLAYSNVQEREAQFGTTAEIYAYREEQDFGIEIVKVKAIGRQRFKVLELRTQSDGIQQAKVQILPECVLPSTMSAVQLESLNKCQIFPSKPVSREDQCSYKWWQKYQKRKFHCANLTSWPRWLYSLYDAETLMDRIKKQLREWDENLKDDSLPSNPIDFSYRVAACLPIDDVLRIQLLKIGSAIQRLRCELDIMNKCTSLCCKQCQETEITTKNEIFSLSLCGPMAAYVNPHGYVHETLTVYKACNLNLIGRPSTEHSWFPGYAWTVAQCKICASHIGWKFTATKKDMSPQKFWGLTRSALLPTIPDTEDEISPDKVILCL
Target sequence in this assay (Q9UBN7 whole entry, looked up): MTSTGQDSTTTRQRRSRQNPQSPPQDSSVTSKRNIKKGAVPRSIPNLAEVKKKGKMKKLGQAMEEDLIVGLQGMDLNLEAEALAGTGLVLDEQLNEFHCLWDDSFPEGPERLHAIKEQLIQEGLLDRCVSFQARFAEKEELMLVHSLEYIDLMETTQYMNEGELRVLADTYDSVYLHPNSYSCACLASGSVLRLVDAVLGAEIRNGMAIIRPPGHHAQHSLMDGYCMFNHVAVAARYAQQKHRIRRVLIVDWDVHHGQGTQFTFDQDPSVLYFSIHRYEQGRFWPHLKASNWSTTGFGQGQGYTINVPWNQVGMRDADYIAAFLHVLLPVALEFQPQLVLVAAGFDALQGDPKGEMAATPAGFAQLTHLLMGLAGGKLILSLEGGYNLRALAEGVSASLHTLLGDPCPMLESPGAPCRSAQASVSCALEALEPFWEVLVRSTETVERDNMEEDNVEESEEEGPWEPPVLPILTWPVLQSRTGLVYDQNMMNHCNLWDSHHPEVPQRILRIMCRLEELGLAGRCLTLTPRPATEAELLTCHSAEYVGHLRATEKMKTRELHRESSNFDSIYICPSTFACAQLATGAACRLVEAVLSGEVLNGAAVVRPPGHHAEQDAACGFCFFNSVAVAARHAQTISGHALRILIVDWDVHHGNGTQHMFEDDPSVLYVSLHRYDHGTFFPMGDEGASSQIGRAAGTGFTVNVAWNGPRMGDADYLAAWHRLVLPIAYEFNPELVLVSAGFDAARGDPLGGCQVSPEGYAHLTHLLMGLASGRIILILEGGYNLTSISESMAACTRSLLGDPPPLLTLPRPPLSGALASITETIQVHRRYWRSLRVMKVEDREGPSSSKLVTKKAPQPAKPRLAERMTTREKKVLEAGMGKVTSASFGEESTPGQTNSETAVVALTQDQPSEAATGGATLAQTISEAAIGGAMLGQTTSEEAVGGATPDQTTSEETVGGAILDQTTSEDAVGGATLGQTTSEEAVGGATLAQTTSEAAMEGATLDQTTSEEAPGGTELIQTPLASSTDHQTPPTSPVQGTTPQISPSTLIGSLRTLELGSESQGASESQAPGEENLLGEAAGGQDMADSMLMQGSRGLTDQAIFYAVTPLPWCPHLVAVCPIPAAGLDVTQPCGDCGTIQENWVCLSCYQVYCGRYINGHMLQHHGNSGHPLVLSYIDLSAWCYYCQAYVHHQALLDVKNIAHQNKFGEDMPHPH

[2] = biological target: T2, Protein cereblon/Histone deacetylase 1 (Homo sapiens) (UniProt Q13547+Q96SW2); assay: Induction of CRBN ubiquitin ligase-mediated HDAC1 degradation in human MCF7 cells assessed as decrease in HDAC1 levels at 5 uM after 12 hrs by immunoblotting analysis; procedure, shortened: as §1
T2 sequence (Q13547 whole entry, looked up): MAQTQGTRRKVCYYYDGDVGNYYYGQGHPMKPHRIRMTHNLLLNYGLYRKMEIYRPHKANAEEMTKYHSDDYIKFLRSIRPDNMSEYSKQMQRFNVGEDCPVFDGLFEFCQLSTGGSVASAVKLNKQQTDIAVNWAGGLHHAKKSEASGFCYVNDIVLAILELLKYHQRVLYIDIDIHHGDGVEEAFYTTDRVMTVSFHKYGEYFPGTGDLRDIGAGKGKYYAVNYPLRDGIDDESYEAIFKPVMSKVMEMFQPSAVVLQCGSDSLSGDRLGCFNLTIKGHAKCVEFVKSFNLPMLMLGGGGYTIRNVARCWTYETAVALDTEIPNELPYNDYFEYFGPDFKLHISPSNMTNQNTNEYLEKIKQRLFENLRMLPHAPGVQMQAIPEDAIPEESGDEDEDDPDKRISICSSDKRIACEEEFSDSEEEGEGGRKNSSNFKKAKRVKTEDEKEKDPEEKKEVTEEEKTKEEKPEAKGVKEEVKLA
T2 sequence (Q96SW2 whole entry, looked up): as the sequence (Q96SW2 whole entry, looked up) above

[3] = biological target: T3, Protein cereblon/Histone deacetylase 2 (Homo sapiens) (UniProt Q92769+Q96SW2); assay: Induction of CRBN ubiquitin ligase-mediated HDAC2 degradation in human MCF7 cells assessed as decrease in HDAC2 levels at 5 uM after 12 hrs by immunoblotting analysis; procedure, shortened: as §1
T3 sequence (Q92769 whole entry, looked up): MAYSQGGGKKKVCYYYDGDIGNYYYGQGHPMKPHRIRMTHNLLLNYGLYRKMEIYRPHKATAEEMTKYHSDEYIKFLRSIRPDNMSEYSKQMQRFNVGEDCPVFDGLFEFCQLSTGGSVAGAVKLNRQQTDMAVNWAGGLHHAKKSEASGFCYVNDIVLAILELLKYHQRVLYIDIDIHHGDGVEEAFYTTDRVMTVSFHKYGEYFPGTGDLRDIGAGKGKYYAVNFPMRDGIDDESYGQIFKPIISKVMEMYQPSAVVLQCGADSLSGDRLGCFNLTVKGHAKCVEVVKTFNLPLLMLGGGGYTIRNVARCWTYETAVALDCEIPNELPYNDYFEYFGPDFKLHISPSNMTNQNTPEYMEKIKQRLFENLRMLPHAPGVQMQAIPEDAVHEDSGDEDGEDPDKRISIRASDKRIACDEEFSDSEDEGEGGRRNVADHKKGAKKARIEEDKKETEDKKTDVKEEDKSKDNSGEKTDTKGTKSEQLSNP
T3 sequence (Q96SW2 whole entry, looked up): as the sequence (Q96SW2 whole entry, looked up) above

[4] = biological target: Protein cereblon/Histone deacetylase 4 (Homo sapiens) (UniProt P56524+Q96SW2); assay: Induction of CRBN ubiquitin ligase-mediated HDAC4 degradation in human MCF7 cells assessed as decrease in HDAC4 levels at 5 uM after 12 hrs by immunoblotting analysis; procedure, shortened: as §1
Chain of Protein cereblon/Histone deacetylase 4 (Homo sapiens) (P56524 whole entry, looked up): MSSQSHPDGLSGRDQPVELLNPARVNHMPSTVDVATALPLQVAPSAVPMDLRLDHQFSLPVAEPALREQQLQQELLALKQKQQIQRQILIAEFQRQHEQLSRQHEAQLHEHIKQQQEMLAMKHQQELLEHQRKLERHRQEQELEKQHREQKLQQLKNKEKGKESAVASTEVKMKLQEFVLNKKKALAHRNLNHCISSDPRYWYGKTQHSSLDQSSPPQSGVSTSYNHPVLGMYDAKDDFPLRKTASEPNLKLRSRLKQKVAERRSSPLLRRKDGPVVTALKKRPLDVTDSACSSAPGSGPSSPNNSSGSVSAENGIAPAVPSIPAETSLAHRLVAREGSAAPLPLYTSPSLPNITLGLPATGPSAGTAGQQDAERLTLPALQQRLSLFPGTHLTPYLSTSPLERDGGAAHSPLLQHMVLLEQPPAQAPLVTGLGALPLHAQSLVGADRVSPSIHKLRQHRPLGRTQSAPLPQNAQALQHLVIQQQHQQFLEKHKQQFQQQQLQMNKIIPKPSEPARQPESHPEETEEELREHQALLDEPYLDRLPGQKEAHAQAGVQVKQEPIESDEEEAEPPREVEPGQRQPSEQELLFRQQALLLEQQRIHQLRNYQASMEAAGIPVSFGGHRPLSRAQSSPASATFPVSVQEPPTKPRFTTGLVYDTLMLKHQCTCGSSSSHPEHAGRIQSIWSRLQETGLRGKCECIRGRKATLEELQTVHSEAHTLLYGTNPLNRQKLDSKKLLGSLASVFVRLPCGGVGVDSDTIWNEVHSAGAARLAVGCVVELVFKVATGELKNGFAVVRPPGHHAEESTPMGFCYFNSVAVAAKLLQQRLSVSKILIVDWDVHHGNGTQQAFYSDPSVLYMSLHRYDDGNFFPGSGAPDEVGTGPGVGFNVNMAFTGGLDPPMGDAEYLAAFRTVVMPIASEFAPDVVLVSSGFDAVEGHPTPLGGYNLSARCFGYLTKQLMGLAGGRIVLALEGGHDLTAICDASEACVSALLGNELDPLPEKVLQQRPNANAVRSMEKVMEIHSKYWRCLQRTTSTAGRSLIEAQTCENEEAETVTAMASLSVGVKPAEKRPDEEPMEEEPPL
Chain of Protein cereblon/Histone deacetylase 4 (Homo sapiens) (Q96SW2 whole entry, looked up): as the sequence (Q96SW2 whole entry, looked up) above

[5] = biological target: T1, Protein cereblon/Protein deacetylase HDAC6; assay: Induction of CRBN ubiquitin ligase-mediated HDAC6 degradation in human MCF7 cells assessed as decrease in HDAC6 levels after 12 hrs by immunoblotting analysis
Procedure, shortened: (§2)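 MCF-7 cells treated for 12 h across a range of 5 nM to 10 µM. Whole-cell lysate immunoblotted for HDAC6 and acetylated α-tubulin. Band intensities quantified by densitometry and curve-fitted to derive half-maximal degradation.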

[6] = biological target: T1, Protein cereblon/Protein deacetylase HDAC6; assay: Induction of CRBN ubiquitin ligase-mediated HDAC6 degradation in human MCF7 cells assessed as increase in acetylated alpha-tubulin levels at 1.1 to 10 uM after 12 hrs by immunoblotting analysis; procedure, shortened: as §2
Target sequence in this assay (Q96SW2 whole entry, looked up): as above
Target sequence in this assay (Q9UBN7 whole entry, looked up): as the sequence (Q9UBN7 whole entry, looked up) above

[7] = biological target: T1, Protein cereblon/Protein deacetylase HDAC6; assay: Induction of CRBN ubiquitin ligase-mediated HDAC6 degradation in human MCF7 cells assessed as increase in acetylated alpha-tubulin levels at 2 uM after 2 hrs by immunoblotting analysis
Procedure, shortened: (§3)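 Time course in MCF-7 cells: 2 µM degrader or DMSO vehicle for 0–8 h. Whole-cell lysate immunoblotted for HDAC6 and acetylated α-tubulin.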
Target sequence in this assay (Q96SW2 whole entry, looked up): as the sequence (Q96SW2 whole entry, looked up) above
Target sequence in this assay (Q9UBN7 whole entry, looked up): as the sequence (Q9UBN7 whole entry, looked up) above

[8] = biological target: T1, Protein cereblon/Protein deacetylase HDAC6; assay: Induction of CRBN ubiquitin ligase-mediated HDAC6 degradation in human MCF7 cells assessed as decrease in HDAC6 levels at 2 uM after 2 hrs by immunoblotting analysis; procedure, shortened: as §3
Target sequence in this assay (Q96SW2 whole entry, looked up): as the sequence (Q96SW2 whole entry, looked up) above
Target sequence in this assay (Q9UBN7 whole entry, looked up): as the sequence (Q9UBN7 whole entry, looked up) above

[9] = biological target: T1, Protein cereblon/Protein deacetylase HDAC6; assay: (§4) Induction of CRBN ubiquitin ligase-mediated HDAC6 degradation in human MCF7 cells assessed as decrease in HDAC6 levels at 2 uM preincubated for 1 hr with proteosome-inhibitor MG132 followed by compound addition for 12 hrs by immunoblotting analysis
Procedure, shortened: (§5)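 MCF-7 cells pre-treated 1 h with 5 µM MG132, 5 µM pomalidomide or DMSO vehicle, then given 2 µM degrader or vehicle for 12 h. Whole-cell lysate immunoblotted for HDAC6 and acetylated α-tubulin.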
Target sequence in this assay (Q96SW2 whole entry, looked up): as the sequence (Q96SW2 whole entry, looked up) above
Target sequence in this assay (Q9UBN7 whole entry, looked up): as the sequence (Q9UBN7 whole entry, looked up) above

[10] = biological target: T1, Protein cereblon/Protein deacetylase HDAC6; assay: Induction of CRBN ubiquitin ligase-mediated HDAC6 degradation in human MCF7 cells assessed as decrease in HDAC6 levels at 2 uM preincubated for 1 hr with CRBN ligand pomalidomide followed by compound addition for 12 hrs by immunoblotting analysis; procedure, shortened: as §5
Target sequence in this assay (Q96SW2 whole entry, looked up): as the sequence (Q96SW2 whole entry, looked up) above
Target sequence in this assay (Q9UBN7 whole entry, looked up): as the sequence (Q9UBN7 whole entry, looked up) above

[11] = biological target: T1, Protein cereblon/Protein deacetylase HDAC6; assay: (§6) Induction of CRBN ubiquitin ligase-mediated HDAC6 degradation in human MCF7 cells assessed as increase in acetylated alpha-tubulin levels at 2 uM preincubated for 1 hr with proteosome-inhibitor MG132 followed by compound addition for 12 hrs by immunoblotting analysis; procedure, shortened: as §5
[12] = biological target: T1, Protein cereblon/Protein deacetylase HDAC6; assay: Induction of CRBN ubiquitin ligase-mediated HDAC6 degradation in human MCF7 cells assessed as increase in acetylated alpha-tubulin levels at 2 uM at 2 uM preincubated for 1 hr with CRBN ligand pomalidomide followed by compound addition for 12 hrs by immunoblotting analysis; procedure, shortened: as §5
[13] = biological target: T1, Protein cereblon/Protein deacetylase HDAC6; assay: as §4, with “1 uM pan-HDAC inhibitor N-hydroxy-8-(2-(4-methoxybenzylidene)hydrazinyl)-8-oxooctanamide” for “proteosome-inhibitor MG132”
Procedure, shortened: (§7)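 MCF-7 cells pre-treated 1 h with pan-HDAC inhibitor (1 µM or 100 nM) or DMSO vehicle, then given 2 µM degrader or vehicle for 12 h. Whole-cell lysate immunoblotted for HDAC6 and acetylated α-tubulin.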

[14] = biological target: T1, Protein cereblon/Protein deacetylase HDAC6; assay: as §4, with “100 nM pan-HDAC inhibitor N-hydroxy-8-(2-(4-methoxybenzylidene)hydrazinyl)-8-oxooctanamide” for “proteosome-inhibitor MG132”; procedure, shortened: as §7
[15] = biological target: T1, Protein cereblon/Protein deacetylase HDAC6; assay: as §6, with “100 nM pan-HDAC inhibitor N-hydroxy-8-(2-(4-methoxybenzylidene)hydrazinyl)-8-oxooctanamide” for “proteosome-inhibitor MG132”; procedure, shortened: as §7
[16] = biological target: T2, Protein cereblon/Histone deacetylase 1 (Homo sapiens); assay: Induction of CRBN ubiquitin ligase-mediated HDAC1 degradation in human MCF7 cells assessed as increase in acetylated H3 levels at 2 uM after 12 hrs by immunoblotting analysis
[17] = biological target: T1, Protein cereblon/Protein deacetylase HDAC6; assay: Induction of CRBN ubiquitin ligase-mediated HDAC6 degradation in human MM1S cells assessed as decrease in HDAC6 levels at =>80 nM after 6 hrs by immunoblotting analysis
Procedure, shortened: (§8)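 MM.1S cells treated for 6 h at a range of concentrations. Whole-cell lysate immunoblotted for HDAC6 and acetylated α-tubulin.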

[18] = biological target: T1, Protein cereblon/Protein deacetylase HDAC6; assay: Induction of CRBN ubiquitin ligase-mediated HDAC6 degradation in human MM1S cells assessed as increase in acetylated alpha-tubulin levels at =>80 nM after 6 hrs by immunoblotting analysis; procedure, shortened: as §8
[19] = biological target: T3, Protein cereblon/Histone deacetylase 2 (Homo sapiens); assay: Induction of CRBN ubiquitin ligase-mediated HDAC2 degradation in human MCF7 cells assessed as increase in acetylated H3 levels at 2 uM after 12 hrs by immunoblotting analysis
[20] = biological target: Histone deacetylase (Homo sapiens) (UniProt Q13547+O15379+Q9UBN7+Q92769+Q9UQL6+Q8WUI4+Q9BY41+Q96DB2+P56524+Q9UKV0+Q969S8); assay: Inhibition of HDAC in human MCF7 cells assessed as increase in acetylated H3 levels at 2 uM after 12 hrs by immunoblotting analysis

O=C(CCCCCCC(=O)N/N=C/c1ccc(OCCOCCOCCn2cc(CNc3cccc4c3C(=O)N(C3CCC(=O)NC3=O)C4=O)nn2)cc1)NO (centres undefined)
inactive: Activity [2] | Activity [3] | Activity [4] | Activity [9] | Activity [10] | Activity [11] | Activity [12] | Activity [13]
70.5%: Emax [5]
34 nM: DC50 [5]
active: Activity [1] | Activity [5] Dose-dependent effect | Activity [6] | Activity [7] | Activity [8] | Activity [14] | Activity [15] | Activity [16] | Activity [17] | Activity [18] | Activity [19]

O=C(CCCCCCC(=O)N/N=C/c1ccc(OCCOCCn2cc(CNc3cccc4c3C(=O)N(C3CCC(=O)NC3=O)C4=O)nn2)cc1)NO (centres undefined)
active: Activity [1]
inactive: Activity [2] | Activity [3] | Activity [4]

O=C(CCCCCCC(=O)N/N=C/c1ccc(OCCn2cc(CNc3cccc4c3C(=O)N(C3CCC(=O)NC3=O)C4=O)nn2)cc1)NO (centres undefined)
active: Activity [1]
inactive: Activity [2] | Activity [3] | Activity [4]

COc1ccc(/C=N/NC(=O)CCCCCCC(=O)NO)cc1
active: inhibition [20]

O=C(CCCCCCC(=O)N/N=C/c1ccc(OCCOCCOCCOCCn2cc(CNc3cccc4c3C(=O)N(C3CCC(=O)NC3=O)C4=O)nn2)cc1)NO (centres undefined)
inactive: Activity [2] | Activity [3] | Activity [4]
active: Activity [1]

— ChEMBL document CHEMBL4118247, “Development of the first small molecule histone deacetylase 6 (HDAC6) degraders” (Bioorg Med Chem Lett, 2018)
